Measured values taken from ChEMBL document CHEMBL1127433, “N6-substituted adenosine receptor agonists. Synthesis and pharmacological activity as potent antinociceptive agents” (J Med Chem, 1994).
pKi: −log10 of the molar value. The source made the active and inactive calls. No cut-off for these calls is given here.

How the values were obtained:
[1] = target: T1, Adenosine receptor A1 (Rattus norvegicus) (UniProt P25099); assay: Percent displacement from adenosine A1 receptor at 10e-7 M in rat brain membrane in vitro.; format: cell membranes
T1 sequence (whole entry): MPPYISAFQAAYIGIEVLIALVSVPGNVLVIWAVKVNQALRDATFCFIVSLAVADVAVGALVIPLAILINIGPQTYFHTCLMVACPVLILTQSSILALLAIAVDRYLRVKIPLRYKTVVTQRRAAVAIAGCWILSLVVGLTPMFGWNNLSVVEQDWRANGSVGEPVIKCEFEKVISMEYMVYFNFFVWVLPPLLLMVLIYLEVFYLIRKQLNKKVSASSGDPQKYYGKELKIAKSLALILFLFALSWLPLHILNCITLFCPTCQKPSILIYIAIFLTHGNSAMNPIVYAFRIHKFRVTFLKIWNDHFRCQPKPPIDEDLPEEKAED

Adenosine A2 receptor = Adenosine A2 receptor (Rattus norvegicus, UniProt P29276+P30543); assay: Binding affinity for adenosine A2 receptor in vitro using rat striatal membrane.; format: cell membranes
In short: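 Rat striatal membranes in 50 mM Tris-HCl, 10 mM MgCl2, pH 7.7, adenosine deaminase treated (1 U/mL, 30 min). Incubated with [3H]NECA (4 nM, 50 μL) plus 0.11 μM cyclopentyladenosine and competitor for 60 min at 25 °C. Nonspecific binding defined with 5 μM NECA. GF/B filtration, scintillation counting, triplicate. IC50 from log-logit regression, Ki via Cheng-Prusoff, one experiment.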

[2] = target: T2, Adenosine A2 receptor (Rattus norvegicus) (UniProt P29276+P30543); assay: Percent displacement from adenosine A2 receptor at 10e-5 M in rat striatal membrane in vitro.; format: cell membranes
[3] = target: T1, Adenosine receptor A1 (Rattus norvegicus); assay: Percent displacement from adenosine A1 receptor at 10e-5 M in rat brain membrane in vitro.; format: cell membranes
Adenosine receptor A1 [4] = target: T3, Adenosine receptor A1 (Rattus norvegicus, UniProt P25099); assay: Binding affinity for adenosine A1 receptor in vitro using rat brain membranes.; format: cell membranes
T3 sequence (P25099 whole entry): T1 sequence (whole entry)
In short: (§1)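 Whole rat brain membranes, homogenized in 50 mM Tris-HCl pH 7.4 and spun at 1090g then 48000g, pretreated with adenosine deaminase 1 U/mL for 30 min. Nonspecific binding defined with 10 μM PIA. Separated by GF/B filtration and scintillation counted, in triplicate. IC50 from log-logit regression, Ki via Cheng-Prusoff, one experiment.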

Mus musculus [5] = assay: Effective dose of compound for phenylbenzoquinone-Induced writhing in mice after peroral administration expressed as analgesic activity; Inactive; format: functional, organism-based
In short: (§2)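 Mice dosed orally (0.5 mL/20 g); 1 h later given 0.02% phenylbenzoquinone in hydroalcoholic solution ip (0.20-0.24 mL). Writhings and stretches counted from minute 5 to minute 10. Six animals per group. Inhibition taken against the control mean; ED50 (50% decrease) by linear regression.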

[6] = target: T2, Adenosine A2 receptor (Rattus norvegicus); assay: Percent displacement from adenosine A2 receptor at 10e-7 M in rat striatal membrane in vitro.; format: cell membranes; settings: Striatum
Mus musculus [7] = assay: Effective dose of compound for phenylbenzoquinone-Induced writhing in mice after peroral administration expressed as analgesic activity; Not dose dependent; format: functional; settings: po; in short: as §2
Mus musculus [8] = assay: Effective dose of compound for phenylbenzoquinone-Induced writhing in mice after peroral administration expressed as analgesic activity; Not calculated; format: functional; settings: po; in short: as §2
Mus musculus [9] = assay: Effective dose for phenylbenzoquinone-induced writhing in mice after peroral administration expressed as analgesic activity.; format: functional; settings: po; in short: as §2
Adenosine receptor A1 [10] = target: T3, Adenosine receptor A1; assay: Binding affinity for adenosine A1 receptor in rat brain membrane; format: cell membranes
In short: as §1, with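 “U/mL for 30 min. Incubated with 2.5 nM [3H]PIA and competitor at 20 °C” for “U/mL”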

| Compound | Displacement [1] | Ki (Adenosine A2 receptor) | Displacement [2] | Displacement [3] | pKi (Adenosine receptor A1 [4]) | Displacement [6] | pKi (Adenosine receptor A1 [10]) | ED50 (Mus musculus [5]) | ED50 (Mus musculus [7]) | ED50 (Mus musculus [8]) | ED50 (Mus musculus [9]) |
| --- | --- | --- | --- | --- | --- | --- | --- | --- | --- | --- | --- |
| OC[C@H]1OC(n2cnc3c(NCCc4cn(Cc5ccccc5)c5ccccc45)ncnc32)[C@H](O)[C@@H]1O (stereo partly specified) | 67% | 250 nM | 95% | 100% | 7.30 | 30% |  |  | > 30 mg/kg |  |  |
| CCNC(=O)[C@H]1OC(n2cnc3c(NCCc4cn(Cc5cc(C)ccc5C)c5ccccc45)ncnc32)[C@H](O)[C@@H]1O (stereo partly specified) | 38% | 660 nM | 86% | 92% | 6.80 | 12% |  |  | < 2 mg/kg |  |  |
| Cc1ccc(Cn2cc(CCNc3ncnc4c3ncn4C3O[C@H](C(=O)NC4CC4)[C@@H](O)[C@H]3O)c3ccccc32)cc1 (stereo partly specified) | 37% | 340 nM | 89% | 97% | 6.89 | 21% |  |  | < 3 mg/kg |  |  |
| O=C(NC1CC1)[C@H]1OC(n2cnc3c(NCCc4cn(Cc5ccc(Br)cc5F)c5ccccc45)ncnc32)[C@H](O)[C@@H]1O (stereo partly specified) | 40% |  | 92% | 96% |  | 23% |  | inactive |  |  |  |
| C#CCn1cc(CCNc2ncnc3c2ncn3C2O[C@H](C(=O)NC3CC3)[C@@H](O)[C@H]2O)c2ccccc21 (stereo partly specified) | 64% |  | 83% | 95% |  | 25% |  |  | < 10 mg/kg |  |  |
| O=C(NC1CC1)[C@H]1OC(n2cnc3c(NCCc4cn(CC5CC5)c5ccccc45)ncnc32)[C@H](O)[C@@H]1O (stereo partly specified) | 45% | 190 nM | 87% | 97% | 7.17 | 25% |  |  | > 10 mg/kg |  |  |
| Cc1ccc(Cn2cc(CCNc3ncnc4c3ncn4C3O[C@H](C(=O)NC4CC4)[C@@H](O)[C@H]3O)c3ccccc32)cc1C (stereo partly specified) | 29% | 820 nM | 83% | 96% | 6.80 | 13% |  |  | > 30 mg/kg |  |  |
| O=C(NC1CC1)[C@H]1O[C@@H](n2cnc3c(NCCc4cn(Cc5cccc6ccccc56)c5ccccc45)ncnc32)[C@H](O)[C@@H]1O | 20% | 1400 nM | 76% | 93% |  | 8% | 6.43 |  |  |  | 2.4 mg/kg |
| CC(C)(CO)NC(=O)[C@H]1OC(n2cnc3c(NCCc4cn(Cc5ccc(Cl)cc5)c5ccccc45)ncnc32)[C@H](O)[C@@H]1O (stereo partly specified) | 5% |  | 50% | 79% |  | 0% |  | inactive |  |  |  |
| CNC(=O)[C@H]1O[C@@H](n2cnc3c(NCCc4cn(Cc5cc(C)ccc5C)c5ccccc45)ncnc32)[C@H](O)[C@@H]1O | 12% | 3000 nM | 68% | 80% | 5.85 | 0% |  |  |  |  | 10.2 mg/kg |

Continued, in another order:

| Displacement [1] | Ki (Adenosine A2 receptor) | Displacement [2] | Displacement [3] | pKi (Adenosine receptor A1 [4]) | Displacement [6] | pKi (Adenosine receptor A1 [10]) | Compound | ED50 (Mus musculus [5]) | ED50 (Mus musculus [7]) | ED50 (Mus musculus [8]) | ED50 (Mus musculus [9]) |
| --- | --- | --- | --- | --- | --- | --- | --- | --- | --- | --- | --- |
| 13% | > 10000 nM | 36% | 90% | 6.05 | 0% |  | COCCNC(=O)[C@H]1O[C@@H](n2cnc3c(NCCc4cn(Cc5ccc(Cl)cc5)c5ccccc45)ncnc32)[C@H](O)[C@@H]1O | inactive |  |  |  |
| 13% |  | 76% | 82% |  | 8% |  | CSc1ccc2c(c1)c(CCNc1ncnc3c1ncn3C1O[C@H](C(=O)NC3CC3)[C@@H](O)[C@H]1O)cn2Cc1cc(C)ccc1C (stereo partly specified) |  | > 10 mg/kg |  |  |
| 52% | 1400 nM | 81% | 100% | 6.85 | 24% |  | O=C(NC1CC1)[C@H]1OC(n2cnc3c(NCCc4cn(Cc5ccc(Cl)c(Cl)c5)c5ccccc45)ncnc32)[C@H](O)[C@@H]1O (stereo partly specified) |  | > 30 mg/kg |  |  |
| 49% |  | 79% | 100% |  | 23% |  | O=C(NC1CC1)[C@H]1OC(n2cnc3c(NCCc4cn(Cc5ccc(Cl)cc5)c5ccc(Cl)cc45)ncnc32)[C@H](O)[C@@H]1O (stereo partly specified) | inactive |  |  |  |
| 63% | 182 nM | 99% | 100% | 7.54 | 46% |  | O=C(NC1CC1)[C@H]1O[C@@H](n2cnc3c(NCCc4cn(Cc5cccc([N+](=O)[O-])c5)c5ccccc45)ncnc32)[C@H](O)[C@@H]1O |  |  | < 10 mg/kg |  |
| 78% | 183 nM | 98% | 97% | 7.59 | 30% |  | O=C(NC1CC1)[C@H]1O[C@@H](n2cnc3c(NCCc4cn(Cc5cccnc5)c5ccccc45)ncnc32)[C@H](O)[C@@H]1O |  | > 30 mg/kg |  |  |
| 91% | 560 nM | 68% | 100% |  | 29% | 8.10 | O=C(NC1CC1)[C@H]1O[C@@H](n2cnc3c(NCCc4c[nH]c5ccccc45)ncnc32)[C@H](O)[C@@H]1O |  |  |  | 34.9 mg/kg |
| 83% |  | 95% | 100% |  | 51% |  | CN(C)CCn1cc(CCNc2ncnc3c2ncn3C2O[C@H](C(=O)NC3CC3)[C@@H](O)[C@H]2O)c2ccccc21 (stereo partly specified) |  | > 60 mg/kg |  |  |
| 90% | 120 nM | 96% | 99% | 8.08 | 44% |  | O=C(NC1CC1)[C@H]1OC(n2cnc3c(NCCc4cn(CCN5CCCCC5)c5ccccc45)ncnc32)[C@H](O)[C@@H]1O (stereo partly specified) |  |  |  | 7.3 mg/kg |
| 6% |  | 23% | 31% |  | 0% |  | Cc1ccc(C)c(Cn2c(-c3ccccc3)c(CCNc3ncnc4c3ncn4C3O[C@H](C(=O)NC4CC4)[C@@H](O)[C@H]3O)c3ccccc32)c1 (stereo partly specified) |  | > 30 mg/kg |  |  |
